Screening data deposited in PubChem by Broad Institute.
This is one part of a sample in which hits are shown more often than they occur.
T cruzi intra: blocks T. cruzi growth inside host cells | intracellular Trypanosoma cruzi in host cells, plate reader | activity score (inhibition), % at 5.01 µM | hit rate 4.9% among 22,000 | AID 651903; in the data active means activity score above about 55%;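 further: parasites and compound incubated about four days before reading; 0% = median of neutral control wells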
A1 apoptosis 2: blocks A1, raising caspase activity; 24,000 tested, under 10 active; AID 2465; caspase activation, % (test concentration not listed); MEF A1-2A-BIM cells, caspase-Glo luminescence, 3 h; percent of clofoctol response, DMSO zero; in the data active means caspase activation above about 5.9%
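Material: mouse embryonic fibroblasts co-expressing A1 and BIM (A1-2A-BIM), primed for A1 dependence / Quantity: 2500 cells/well / Buffer or medium: RPMI-1640 growth medium with 10% FBS / Doses: 50 nL compound per well, pinned / Schedule: 3 h compound exposure at 37 °C / Signal: Caspase-Glo luminescence (DEVD substrate) / Measure: Caspase-3/7 activation, seen as rise in luminescence signal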
INS-1E rescue: INS-1E beta cell protection from cytokine death; protection from cytokine-induced ATP loss, % at 10 µM; hit rate 0.1% among 20,000; AID 488910; INS-1E cytokine-induced death, ATP luminescence, 48 h; normalised: neutral wells 0, positive control 100;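 active means mean replicate protection from cytokine-induced ATP loss at least 50% and at least 75% of replicates each reaching 50%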
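Material: INS-1E rat cells; Quantity: 8000 cells/well; Buffer or medium: phenol-red-free RPMI with 5% fetal bovine serum; Probe or stimulus: cytokine cocktail of IFN-γ, TNF-α and IL-1β; Compound dosing: single test concentration per compound, delivered by pin transfer; Incubation: 48 h co-treatment, 10 min post-lysis read; Signal: CellTiter-Glo luminescence.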
Active calls of the source: *; ? = inconclusive; . = not tested or not shown.

SMILES	T cruzi intra	A1 apoptosis 2	INS-1E rescue
C=CC[C@H](OC(=O)Nc1ccc(OC)cc1)c1ccc(OCCO)cc1	.	-5	.
C[C@@H]1CN([C@@H](C)CO)C(=O)c2cc(NS(=O)(=O)c3ccccc3)ccc2O[C@@H]1CN(C)Cc1ccc(C(F)(F)F)cc1	5	.	-7
C[C@@H]1CN([C@H](C)CO)C(=O)Cc2cc(NC(=O)CCC(F)(F)F)ccc2O[C@@H]1CN(C)Cc1ccc(Oc2ccccc2)cc1	63*	1	-72
C=CCN1C(=S)N[C@@H]2c3ccccc3O[C@@]1(C)[C@@H]2CO	.	1	.
C[C@H](CO)N1C[C@H](C)[C@@H](CN(C)C(=O)Nc2ccc(C(F)(F)F)cc2)Oc2ccc(NC(=O)Nc3ccc(C(F)(F)F)cc3)cc2C1=O	?	.	-103
O=C1O[C@H](c2ccccc2)[C@H](c2ccccc2)N2[C@H]1[C@@H](C(=O)N1CCN(c3ncccn3)CC1)[C@]1(C(=O)Nc3ccc(C#CCCO)cc31)[C@H]2c1ccccc1OCCO	.	0	.
Cc1ccc(S(=O)(=O)N(C)C[C@@H]2Oc3ccc(NS(=O)(=O)c4ccc(Cl)cc4)cc3CC(=O)N([C@H](C)CO)C[C@H]2C)cc1	-9	.	1
C[C@@H]1CCCCO[C@@H](CN(C)Cc2ccc(Cl)c(Cl)c2)[C@@H](C)CN([C@H](C)CO)C(=O)c2cc(NC(=O)CCC(F)(F)F)ccc2O1	63*	.	-32
C[C@H](CO)N1C[C@H](C)[C@H](CN(C)C)Oc2ncc(C#Cc3ccccc3)cc2C1=O	78*	0	.
C[C@H]1CN([C@@H](C)CO)C(=O)c2cccc(NC(=O)c3ccc(-c4nccs4)cc3)c2O[C@@H]1CN(C)Cc1ccc(Oc2ccccc2)cc1	31	0	5
C[C@]12CCC3C4(C=CC5(C=C4C(=O)c4cc6ccccc6s4)C[C@@H](O)CC[C@]35C)C1CC[C@@]2(O)CN1CCC(n2c(=O)[nH]c3ccccc32)CC1 (some centres undefined)	.	-1	.
C[C@H]1CN([C@@H](C)CO)C(=O)Cc2cc(NC(=O)CCC(F)(F)F)ccc2O[C@@H]1CN(C)Cc1ccc(C(F)(F)F)cc1	64*	.	-1
C/C(=N\O)C(=O)NCCCCCNC(=O)OCc1ccccc1	.	0	.
Cc1ccc(S(=O)(=O)N(C)C[C@@H]2Oc3ccc(NC(=O)Nc4ccc(C(F)(F)F)cc4)cc3C(=O)N([C@H](C)CO)C[C@@H]2C)cc1	26	-1	-58
COc1ccc(/C=N/NC(=O)c2ccccn2)cc1OC	-9	-2	-9
Cc1ccsc1/C=N/NC(=O)c1ccccc1O	-15	.	-3
Cc1ncc(CO)c(/C=N/NC(=O)CCCCCC(=O)Nc2ccccc2O)c1O	.	-1	.
C[C@@H]1CN([C@@H](C)CO)C(=O)c2cccc(NC(=O)c3ccc(-c4nccs4)cc3)c2O[C@@H]1CN(C)Cc1ccc(C(F)(F)F)cc1	70*	1	-65
C[C@H]1CN([C@@H](C)CO)C(=O)Cc2cc(NC(=O)Nc3ccc(F)cc3)ccc2O[C@H]1CN(C)Cc1ccc(C(=O)Nc2ccccc2N)cc1	56*	-1	-6
C[C@@H]1CN([C@H](C)CO)C(=O)Cc2cc(NC(=O)Nc3ccc4c(c3)OCO4)ccc2O[C@@H]1CN(C)Cc1ccc(Cl)c(Cl)c1	74*	0	-32
O=S(=O)(N[C@@H]1CCCN(Cc2ccc(OCCO)cc2)C1)c1cccc(F)c1	.	0	.
C[C@H]1CN([C@@H](C)CO)C(=O)c2cccc(NC(=O)Nc3ccc4c(c3)OCO4)c2O[C@H]1CN(C)Cc1ccc2c(c1)OCO2	-17	.	-12
C[C@H]1CN([C@@H](C)CO)C(=O)c2cccc(NC(=O)c3ccncc3)c2O[C@H]1CN(C)Cc1ccc2c(c1)OCO2	62*	-1	1
C[C@H](CO)N1C[C@H](C)[C@H](CN(C)S(=O)(=O)c2ccc(F)cc2)Oc2ncc(-c3cccc(C(F)(F)F)c3)cc2C1=O	89*	-1	.
COc1ccc(NC(=O)Nc2cccc3c2O[C@H](CN(C)Cc2ccc(C(=O)Nc4ccccc4N)cc2)[C@H](C)CN([C@H](C)CO)C3=O)cc1	61*	.	9
CN(CCO)c1ccc(/C=N/NC(=O)c2ccccn2)cc1	31	-12	-12
C[C@@H]1CN([C@H](C)CO)C(=O)Cc2cc(NS(=O)(=O)c3cccs3)ccc2O[C@H]1CN(C)Cc1ccc(C(=O)Nc2ccccc2N)cc1	44	.	2
C[C@@H]1CN([C@H](C)CO)C(=O)Cc2cc(NS(=O)(=O)c3ccccc3)ccc2O[C@@H]1CN(C)Cc1ccc(C(F)(F)F)cc1	59*	1	-28
COc1ccc(S(=O)(=O)Nc2ccc3c(c2)CC(=O)N([C@@H](C)CO)C[C@@H](C)[C@H](CN(C)Cc2ccccc2)O3)cc1	.	-1	.
